In ChEMBL document CHEMBL1687823, “PA-824 exhibits time-dependent activity in a murine model of tuberculosis” (Antimicrob Agents Chemother, 2011):

Assays:
[1] = test system: Mycobacterium tuberculosis; assay: fT>MIC for >= 1 log reduction in CFU count in Mycobacterium tuberculosis H37Rv in using simulated dose of at 400 mg assessed as time during compound concentration exceeds MIC of 0.25000 ug/ml assuming 7% unbound compound concentration by one compartment human pharmacokinetic model; assay type: functional
Summary of the method: (§1)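 Human steady-state simulation: one-compartment PK model fitted to patient data, chosen by AIC. Median PK parameters used to simulate total and free concentrations, assuming 5, 7, 10 or 15% unbound, for 100, 200 and 400 mg once daily. Free levels compared with MICs of 0.03125 to 0.25 µg/ml to give %T>MIC; T>MIC is the cumulative percentage of the dosing interval above MIC.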

[2] = test system: Mycobacterium tuberculosis; assay: fT>MIC for >= 1 log reduction in CFU count in Mycobacterium tuberculosis H37Rv in using simulated dose of at 400 mg assessed as time during compound concentration exceeds MIC of 0.25000 ug/ml assuming 15% unbound compound concentration by one compartment human pharmacokinetic model; assay type: functional; summary of the method: as §1
[3] = Cmax in mouse at 100 or 50 mg/kg, po administered as single dose; assay type: ADME, organism-based; parameters: dose 50 mg/kg, route oral; conditions: in vivo
[4] = test system: Mycobacterium tuberculosis; assay: fT>MIC for >= 1 log reduction in CFU count in Mycobacterium tuberculosis H37Rv in using simulated dose of at 100 mg assessed as time during compound concentration exceeds MIC of 0.06250 ug/ml assuming 5% unbound compound concentration by one compartment human pharmacokinetic model; assay type: functional
Summary of the method: (§2)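 A one-compartment PK model was fitted to human data to get median parameters. It simulated steady-state total and free concentrations for 100, 200 or 400 mg once daily, assuming 5, 7, 10 or 15% unbound drug. Free T>MIC was computed against MICs of 0.03125–0.25 µg/ml and compared with the mouse-derived T>MIC target for 1-log10 kill.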

[5] = test system: Mycobacterium tuberculosis; assay: fT>MIC for >= 1 log reduction in CFU count in Mycobacterium tuberculosis H37Rv in using simulated dose of at 400 mg assessed as time during compound concentration exceeds MIC of 0.06250 ug/ml assuming 15% unbound compound concentration by one compartment human pharmacokinetic model; assay type: functional; summary of the method: as §2
[6] = test system: Mycobacterium tuberculosis; assay: fT>MIC for >= 1 log reduction in CFU count in Mycobacterium tuberculosis H37Rv in using simulated dose of at 200 mg assessed as time during compound concentration exceeds MIC of 0.12500 ug/ml assuming 15% unbound compound concentration by one compartment human pharmacokinetic model; assay type: functional; summary of the method: as §2
[7] = test system: Mycobacterium tuberculosis; assay: fT>MIC for >= 1 log reduction in CFU count in Mycobacterium tuberculosis H37Rv in using simulated dose of at 200 mg assessed as time during compound concentration exceeds MIC of 0.12500 ug/ml assuming 5% unbound compound concentration by one compartment human pharmacokinetic model; assay type: functional; summary of the method: as §2
[8] = test system: Mycobacterium tuberculosis; assay: fT>MIC for >= 1 log reduction in CFU count in Mycobacterium tuberculosis H37Rv in using simulated dose of at 100 mg assessed as time during compound concentration exceeds MIC of 0.03125 ug/ml assuming 15% unbound compound concentration by one compartment human pharmacokinetic model; assay type: functional; summary of the method: as §2
[9] = test system: Mycobacterium tuberculosis; assay: fT>MIC for >= 1 log reduction in CFU count in Mycobacterium tuberculosis H37Rv in using simulated dose of at 200 mg assessed as time during compound concentration exceeds MIC of 0.03125 ug/ml assuming 10% unbound compound concentration by one compartment human pharmacokinetic model; assay type: functional; summary of the method: as §2
[10] = Elimination half life in BALB/c mouse up to 1456 mg/kg, po administered as single dose; assay type: ADME, organism-based; parameters: route oral; conditions: in vivo, read-out: beta t1/2 (converted)
Summary of the method: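 Uninfected 6-week female BALB/c mice received single oral gavage doses of 3–1,458 mg/kg as a cyclodextrin-micelle suspension. Three mice per time point were bled by cardiac puncture under isoflurane at 0.5–120 h. Serum levels were measured by validated HPLC-UV (standards 0.20–50 µg/ml).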

[11] = test system: Mycobacterium tuberculosis; assay: fT>MIC for >= 1 log reduction in CFU count in Mycobacterium tuberculosis H37Rv in using simulated dose of at 200 mg assessed as time during compound concentration exceeds MIC of 0.03125 ug/ml assuming 5% unbound compound concentration by one compartment human pharmacokinetic model; assay type: functional; summary of the method: as §2
[12] = test system: Mycobacterium tuberculosis; assay: fT>MIC for >= 1 log reduction in CFU count in Mycobacterium tuberculosis H37Rv in using simulated dose of at 400 mg assessed as time during compound concentration exceeds MIC of 0.03125 ug/ml assuming 10% unbound compound concentration by one compartment human pharmacokinetic model; assay type: functional; summary of the method: as §2
[13] = test system: Mycobacterium tuberculosis; assay: fT>MIC for >= 1 log reduction in CFU count in Mycobacterium tuberculosis H37Rv in using simulated dose of at 100 mg assessed as time during compound concentration exceeds MIC of 0.12500 ug/ml assuming 7% unbound compound concentration by one compartment human pharmacokinetic model; assay type: functional; summary of the method: as §2
[14] = test system: Mycobacterium tuberculosis; assay: fT>MIC for >= 1 log reduction in CFU count in Mycobacterium tuberculosis H37Rv in using simulated dose of at 400 mg assessed as time during compound concentration exceeds MIC of 0.25000 ug/ml assuming 10% unbound compound concentration by one compartment human pharmacokinetic model; assay type: functional; summary of the method: as §1
[15] = test system: Mycobacterium tuberculosis; assay: fT>MIC for >= 1 log reduction in CFU count in Mycobacterium tuberculosis H37Rv in using simulated dose of at 400 mg assessed as time during compound concentration exceeds MIC of 0.12500 ug/ml assuming 5% unbound compound concentration by one compartment human pharmacokinetic model; assay type: functional; summary of the method: as §1
[16] = test system: Mycobacterium tuberculosis; assay: fT>MIC for >= 1 log reduction in CFU count in Mycobacterium tuberculosis H37Rv in using simulated dose of at 400 mg assessed as time during compound concentration exceeds MIC of 0.12500 ug/ml assuming 15% unbound compound concentration by one compartment human pharmacokinetic model; assay type: functional; summary of the method: as §1
[17] = test system: Mycobacterium tuberculosis; assay: Antitubercular activity against Mycobacterium tuberculosis H37Rv infected in po dosed BALB/c mouse assessed as reduction in log10 CFU count by single dose study; assay type: functional, organism-based
[18] = test system: Mycobacterium tuberculosis; assay: fT>MIC for >= 1 log reduction in CFU count in Mycobacterium tuberculosis H37Rv in using simulated dose of at 200 mg assessed as time during compound concentration exceeds MIC of 0.06250 ug/ml assuming 10% unbound compound concentration by one compartment human pharmacokinetic model; assay type: functional; summary of the method: as §2
[19] = test system: Mycobacterium tuberculosis; assay: fT>MIC for >= 1 log reduction in CFU count in Mycobacterium tuberculosis H37Rv in using simulated dose of at 400 mg assessed as time during compound concentration exceeds MIC of 0.25000 ug/ml assuming 5% unbound compound concentration by one compartment human pharmacokinetic model; assay type: functional; summary of the method: as §1

## O=[N+]([O-])c1cn2c(n1)OC[C@@H](OCc1ccc(OC(F)(F)F)cc1)C2 [PRETOMANID]
[1]
  fT>MIC: 4%
[2]
  fT>MIC: 67%
[3]
  Cmax: 3800 ng/mL
[4]
  fT>MIC: 0%
[5]
  fT>MIC: 100%
[6]
  fT>MIC: 67%
[7]
  fT>MIC: 0%
[8]
  fT>MIC: 100%
[9]
  fT>MIC: 100%
[10]
  half-life: 4 h
[11]
  fT>MIC: 100%
[12]
  fT>MIC: 100%
[13]
  fT>MIC: 0%
[14]
  fT>MIC: 46%
[15]
  fT>MIC: 46%
[16]
  fT>MIC: 100%
[17]
  Activity: Dose-dependent effect
[18]
  fT>MIC: 100%
[19]
  fT>MIC: 0%
